Assay results as given in ChEMBL document CHEMBL1131028, “Nucleosides and nucleotides. 177. 9-(6,7-dideoxy-beta-D-allo-hept-5- ynofuranosyl)adenine: a selective and potent ligand for P3 purinoceptor-like protein” (J Med Chem, 1998).
Calls of active or inactive are those of the source. No cut-off for these calls is given here.

Key:
P3 purinoceptor = experiment: Binding activity was evaluated on P3 purinoceptor-like protein from rat brain membranes by using [3H]NECA (40 nM).
How it was run: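 Partially purified P3LP: rat brain membranes solubilized in CHAPS, then hydroxylapatite chromatography; A1, A2A, A2B and A3 adenosine receptors and adenotin absent from the preparation.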

[1] = target: Adenosine receptor A2a (Rattus norvegicus) (UniProt P30543); conditions: Membrane, 100 uM
Adenosine receptor A2a (Rattus norvegicus), sequence (P30543 whole entry): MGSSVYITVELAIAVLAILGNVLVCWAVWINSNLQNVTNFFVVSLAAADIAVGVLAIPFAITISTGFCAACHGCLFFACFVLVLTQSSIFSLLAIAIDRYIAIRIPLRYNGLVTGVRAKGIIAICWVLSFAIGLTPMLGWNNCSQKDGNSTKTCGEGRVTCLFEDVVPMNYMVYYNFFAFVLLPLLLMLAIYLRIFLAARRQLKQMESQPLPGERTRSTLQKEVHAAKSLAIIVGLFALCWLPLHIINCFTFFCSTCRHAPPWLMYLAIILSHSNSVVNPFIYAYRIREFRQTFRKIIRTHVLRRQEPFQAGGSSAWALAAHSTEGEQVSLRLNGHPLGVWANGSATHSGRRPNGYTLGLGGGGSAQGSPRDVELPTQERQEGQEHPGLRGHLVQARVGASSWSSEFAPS

[2] = target: T1, Adenosine receptor A3 (Rattus norvegicus) (UniProt P28647); experiment: Inhibition of [125I]AB-MECA (0.15 nM) binding to Adenosine A3 receptor of RBL-2H3 cell membranes; No inhibition at 10 uM
T1 sequence (whole entry): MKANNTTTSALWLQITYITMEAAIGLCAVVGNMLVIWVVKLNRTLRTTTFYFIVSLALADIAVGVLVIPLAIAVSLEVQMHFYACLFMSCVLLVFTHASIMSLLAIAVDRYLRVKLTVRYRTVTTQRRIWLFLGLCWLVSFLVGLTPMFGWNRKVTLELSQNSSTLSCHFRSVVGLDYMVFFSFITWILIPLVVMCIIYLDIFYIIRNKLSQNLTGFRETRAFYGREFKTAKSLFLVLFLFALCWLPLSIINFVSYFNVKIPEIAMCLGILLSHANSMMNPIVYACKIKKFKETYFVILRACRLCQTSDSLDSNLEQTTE

[3] = target: T2, Adenosine receptor A1 (Rattus norvegicus) (UniProt P25099); experiment: Inhibition of [3H]- DPCPX binding to Adenosine A1 receptor of rat brain membranes at 10 uM; type: cell membranes; conditions: Membrane
T2 sequence (whole entry): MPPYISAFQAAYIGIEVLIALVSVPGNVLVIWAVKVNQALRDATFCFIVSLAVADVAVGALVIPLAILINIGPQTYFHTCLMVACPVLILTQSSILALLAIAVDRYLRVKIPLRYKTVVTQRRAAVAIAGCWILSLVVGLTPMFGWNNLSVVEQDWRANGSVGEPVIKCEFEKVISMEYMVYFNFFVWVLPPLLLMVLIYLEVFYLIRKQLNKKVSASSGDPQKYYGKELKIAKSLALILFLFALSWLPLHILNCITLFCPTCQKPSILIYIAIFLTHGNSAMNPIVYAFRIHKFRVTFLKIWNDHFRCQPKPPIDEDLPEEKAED
How it was run: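 Rat brain membranes labelled with [3H]DPCPX (2 nM) to measure A1 receptor binding; test compound displacement read as percent inhibition at a single concentration.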

[4] = target: T3, Adenosine receptor A2b (Rattus norvegicus) (UniProt P29276); experiment: Activity against Adenosine A2B receptor as cAMP production in VA-13 cells; No inhibition at 100 uM; type: functional, cell-based
T3 sequence (whole entry): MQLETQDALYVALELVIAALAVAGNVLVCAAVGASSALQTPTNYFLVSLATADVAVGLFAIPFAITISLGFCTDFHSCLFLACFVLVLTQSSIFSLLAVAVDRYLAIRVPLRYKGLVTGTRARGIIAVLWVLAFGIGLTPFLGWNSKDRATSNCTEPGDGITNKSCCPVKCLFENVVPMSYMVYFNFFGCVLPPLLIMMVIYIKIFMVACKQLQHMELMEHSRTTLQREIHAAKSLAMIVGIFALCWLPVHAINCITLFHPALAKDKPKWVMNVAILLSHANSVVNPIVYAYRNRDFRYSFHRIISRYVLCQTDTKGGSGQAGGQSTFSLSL

[5] = target: T1, Adenosine receptor A3 (Rattus norvegicus); experiment: Inhibition of [125I]AB-MECA (0.15 nM) binding to Adenosine A3 receptor of RBL-2H3 cell membranes; No inhibition at 10 uM; type: cell-based
Adenosine receptor A1 = target: T4, Adenosine receptor A1 (Rattus norvegicus, UniProt P25099); experiment: Inhibition of [3H]- DPCPX binding to Adenosine A1 receptor ofrat brain membranes
T4 sequence (P25099 whole entry): T2 sequence (whole entry)

NC(=O)[C@H]1OC(n2cnc3c(N)ncnc32)[C@H](O)[C@@H]1O (stereo not given in full) was tested, and the Ki (P3 purinoceptor) was 0.064 µM.
N#C[C@H]1OC(n2cnc3c(N)ncnc32)[C@H](O)[C@@H]1O (stereo not given in full) was tested, and the Ki (P3 purinoceptor) was 0.064 µM.
With CN(C)C(=O)[C@H]1OC(n2cnc3c(N)ncnc32)[C@H](O)[C@@H]1O (stereo not given in full) the Ki (P3 purinoceptor) was 21 µM.
C#C[C@H]1OC(n2cnc3c(N)ncnc32)[C@H](O)[C@@H]1O (stereo not given in full) gave a Ki (P3 purinoceptor) of 0.28 µM.
Nc1ncnc2c1ncn2C1O[C@H](CSCc2ccccc2)[C@@H](O)[C@H]1O (stereo not given in full) gave a Ki (P3 purinoceptor) of 0.07 µM.
In the case of CCNC(=O)[C@H]1O[C@@H](n2cnc3c(N)ncnc32)[C@H](O)[C@@H]1O [NECA], the Ki (P3 purinoceptor) is reported as 0.037 µM.
Compound [N-]=[N+]=NC[C@H]1OC(n2cnc3c(N)ncnc32)[C@H](O)[C@@H]1O (stereo not given in full) has a Ki (P3 purinoceptor) of 0.081 µM.
In the case of C#C[C@@H](O)[C@H]1OC(n2cnc3c(N)ncnc32)[C@H](O)[C@@H]1O (stereo not given in full), the inhibition [1] is reported as 40%, the inhibition [2] is reported as “inactive” and the inhibition [3] is reported as 21%. The Ki (P3 purinoceptor) was 0.45 µM and the inhibition [4] was “inactive”.
With C#C[C@H](O)[C@H]1OC(n2cnc3c(N)ncnc32)[C@H](O)[C@@H]1O (stereo not given in full) the inhibition [1] was 40%, the inhibition [5] was “inactive” and the Inhibition (Adenosine receptor A1) was 33%. The Ki (P3 purinoceptor) was 0.019 µM.
Nc1ncnc2c1ncn2C1O[C@H](CCl)[C@@H](O)[C@H]1O (stereo not given in full) was tested, and the Ki (P3 purinoceptor) was 0.084 µM.
Work on CNC(=O)[C@H]1O[C@@H](n2cnc3c(N)ncnc32)[C@H](O)[C@@H]1O yielded a Ki (P3 purinoceptor) of 0.051 µM.
With Nc1ncnc2c1ncn2C1O[C@H](CSc2ccccc2)[C@@H](O)[C@H]1O (stereo not given in full) the Ki (P3 purinoceptor) was 0.054 µM.
CCCSC[C@H]1OC(n2cnc3c(N)ncnc32)[C@H](O)[C@@H]1O (stereo not given in full) was tested, and the Ki (P3 purinoceptor) was 1.1 µM.
